In publication PMC8861878 (The Journal of pharmacy and pharmacology, 2020):
Several values for one entry are separate records, joined by “and”; a condition that tells them apart may be missing. Identical values can stand only once.

Legend:
UGT1A1 = target: T1, UGT1A1 (Homo sapiens, UniProt P22309); assay: Inhibition of UGT1A1; format: in vitro ADME
T1 sequence (P22309 26-533): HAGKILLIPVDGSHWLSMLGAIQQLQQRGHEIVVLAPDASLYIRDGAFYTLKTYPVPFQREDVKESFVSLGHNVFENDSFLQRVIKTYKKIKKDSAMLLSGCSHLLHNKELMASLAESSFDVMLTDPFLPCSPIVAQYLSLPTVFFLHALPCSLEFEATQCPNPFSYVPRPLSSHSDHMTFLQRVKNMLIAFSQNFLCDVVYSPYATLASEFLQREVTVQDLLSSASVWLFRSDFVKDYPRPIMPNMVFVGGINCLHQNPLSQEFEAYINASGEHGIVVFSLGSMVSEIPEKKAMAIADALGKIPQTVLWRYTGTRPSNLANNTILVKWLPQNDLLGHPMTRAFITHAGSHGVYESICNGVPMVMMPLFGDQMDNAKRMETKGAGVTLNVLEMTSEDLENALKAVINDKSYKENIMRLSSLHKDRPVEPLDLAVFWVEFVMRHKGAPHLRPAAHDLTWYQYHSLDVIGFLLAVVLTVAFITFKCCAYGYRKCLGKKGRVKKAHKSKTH

UGT1A8 = target: T2, UGT1A8 (Homo sapiens, UniProt Q9HAW9); assay: Glucuronidation of isobavachin by recombinant UGT1A8, enzyme kinetics; format: in vitro ADME; conditions: formation of G1, substrate inhibition model
T2 sequence (Q9HAW9 26-530): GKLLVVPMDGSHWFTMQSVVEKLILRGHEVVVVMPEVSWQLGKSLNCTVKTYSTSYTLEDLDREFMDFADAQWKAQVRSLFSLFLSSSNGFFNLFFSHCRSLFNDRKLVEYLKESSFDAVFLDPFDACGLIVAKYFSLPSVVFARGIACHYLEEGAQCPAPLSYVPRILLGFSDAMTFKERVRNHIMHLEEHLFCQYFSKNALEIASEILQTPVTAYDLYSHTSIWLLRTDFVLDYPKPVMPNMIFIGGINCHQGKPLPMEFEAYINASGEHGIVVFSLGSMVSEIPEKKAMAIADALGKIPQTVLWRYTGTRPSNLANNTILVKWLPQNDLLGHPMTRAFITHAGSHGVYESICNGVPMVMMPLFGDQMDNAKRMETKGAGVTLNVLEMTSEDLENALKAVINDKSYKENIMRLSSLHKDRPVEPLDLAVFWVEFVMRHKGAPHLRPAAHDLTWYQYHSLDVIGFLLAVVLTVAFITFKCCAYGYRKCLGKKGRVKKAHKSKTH

CYP2C9 = CYP2C9 (Homo sapiens, UniProt P11712); assay: Inhibition of CYP2C9; format: in vitro ADME
[1] = Mono-oxidation of isobavachin by MLM, enzyme kinetics; format: in vitro ADME, mice
UGT1A9 = target: T3, UGT1A9 (Homo sapiens, UniProt O60656); assay: Glucuronidation of isobavachin by recombinant UGT1A9, enzyme kinetics; format: in vitro ADME; conditions: formation of G1, substrate inhibition model
T3 sequence (O60656 26-530): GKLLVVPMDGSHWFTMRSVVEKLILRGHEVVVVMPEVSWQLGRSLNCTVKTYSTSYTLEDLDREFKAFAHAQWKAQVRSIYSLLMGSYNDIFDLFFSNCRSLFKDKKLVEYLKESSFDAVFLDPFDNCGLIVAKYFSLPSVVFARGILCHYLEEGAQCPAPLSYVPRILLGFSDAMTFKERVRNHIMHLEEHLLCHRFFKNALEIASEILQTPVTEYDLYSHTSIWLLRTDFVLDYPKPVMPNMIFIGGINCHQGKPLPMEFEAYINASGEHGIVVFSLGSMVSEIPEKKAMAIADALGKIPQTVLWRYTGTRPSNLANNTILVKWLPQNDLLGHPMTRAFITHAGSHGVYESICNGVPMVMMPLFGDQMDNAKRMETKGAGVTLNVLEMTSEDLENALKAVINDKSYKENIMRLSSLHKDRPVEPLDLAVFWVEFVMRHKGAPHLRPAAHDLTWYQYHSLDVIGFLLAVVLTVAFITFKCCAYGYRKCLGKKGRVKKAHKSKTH

UGT2B4 = target: T4, UGT2B4 (Homo sapiens, UniProt P06133); assay: Glucuronidation of isobavachin by recombinant UGT2B4, enzyme kinetics; format: in vitro ADME; conditions: formation of G1; Michaelis–Menten model
T4 sequence (P06133 24-528): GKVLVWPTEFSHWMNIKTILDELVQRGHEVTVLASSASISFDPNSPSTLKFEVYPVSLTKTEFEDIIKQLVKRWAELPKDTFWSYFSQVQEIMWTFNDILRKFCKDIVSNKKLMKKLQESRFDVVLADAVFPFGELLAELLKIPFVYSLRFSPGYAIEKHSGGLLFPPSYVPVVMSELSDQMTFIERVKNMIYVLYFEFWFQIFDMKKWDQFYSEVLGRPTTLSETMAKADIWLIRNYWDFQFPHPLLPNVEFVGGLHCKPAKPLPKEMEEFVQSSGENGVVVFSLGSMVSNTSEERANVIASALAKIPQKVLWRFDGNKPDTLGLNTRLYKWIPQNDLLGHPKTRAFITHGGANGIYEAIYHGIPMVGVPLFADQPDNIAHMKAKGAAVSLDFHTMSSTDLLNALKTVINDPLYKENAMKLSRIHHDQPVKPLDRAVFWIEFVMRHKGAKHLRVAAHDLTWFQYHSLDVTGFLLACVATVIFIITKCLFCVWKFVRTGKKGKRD

CYP3A4 = CYP3A4 (Homo sapiens, UniProt P08684); assay: Inhibition of CYP3A4; format: in vitro ADME; conditions: isobavachin 1, 10, 100 μM; substrate nifedipine (40 μM)
How it was run: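 Recombinant human CYPs (CYP1A2 and 3A4 at 0.05 mg/ml; CYP2C8 and 2E1 at 0.1 mg/ml) with probe substrate in Tris-HCl 50 mM pH 7.4, MgCl2 5 mM and NADPH 1 mM at 37 °C for 60 min. Run without (control) or with test compound at 1, 10 or 100 μM. Acetonitrile stop; metabolite by UHPLC-TQD-MS; activity versus control, triplicate.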

[2] = Glucuronidation of isobavachin by MLM, enzyme kinetics; format: in vitro ADME, mice
[3] = based on the smallest AIC and SC values

CYP2C9, sequence (P11712 whole entry): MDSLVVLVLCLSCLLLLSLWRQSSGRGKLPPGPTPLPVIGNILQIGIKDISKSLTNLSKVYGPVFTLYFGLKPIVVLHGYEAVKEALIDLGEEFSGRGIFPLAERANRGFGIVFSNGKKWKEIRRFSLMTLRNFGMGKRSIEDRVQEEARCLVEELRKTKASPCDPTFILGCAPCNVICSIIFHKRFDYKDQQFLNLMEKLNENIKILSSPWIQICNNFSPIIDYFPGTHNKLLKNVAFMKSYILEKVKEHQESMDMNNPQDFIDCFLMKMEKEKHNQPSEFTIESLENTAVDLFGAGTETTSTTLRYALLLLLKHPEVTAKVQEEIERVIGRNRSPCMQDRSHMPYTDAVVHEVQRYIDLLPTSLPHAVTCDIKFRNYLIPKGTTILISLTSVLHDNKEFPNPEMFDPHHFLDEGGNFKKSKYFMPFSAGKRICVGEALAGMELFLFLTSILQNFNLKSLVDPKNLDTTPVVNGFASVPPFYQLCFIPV
CYP3A4, sequence (P08684 whole entry): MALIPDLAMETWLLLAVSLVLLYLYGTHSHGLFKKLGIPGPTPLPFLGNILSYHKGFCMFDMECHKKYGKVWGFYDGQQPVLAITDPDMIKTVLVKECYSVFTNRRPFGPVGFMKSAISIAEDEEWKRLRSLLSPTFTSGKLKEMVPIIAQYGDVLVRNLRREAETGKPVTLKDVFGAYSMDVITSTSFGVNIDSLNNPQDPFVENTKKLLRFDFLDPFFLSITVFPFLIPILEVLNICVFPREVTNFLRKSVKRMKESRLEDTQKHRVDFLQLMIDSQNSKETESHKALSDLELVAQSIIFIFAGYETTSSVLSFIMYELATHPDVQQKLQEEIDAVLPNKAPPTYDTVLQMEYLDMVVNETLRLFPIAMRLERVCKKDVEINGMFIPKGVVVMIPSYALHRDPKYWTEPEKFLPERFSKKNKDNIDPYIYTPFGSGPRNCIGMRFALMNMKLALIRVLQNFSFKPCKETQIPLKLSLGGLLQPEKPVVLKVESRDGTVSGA

CC(C)=CCc1c(O)ccc2c1O[C@H](c1ccc(O)cc1)CC2=O [isobavachin]
IC50 (UGT1A1): 1.53 ± 0.39 µM | residual activities (UGT1A1; 10 μM isobavachin): 4.58 % of the negative control | Ki (UGT1A1; Ki, substrate estradiol, competitive model (selected, smallest AIC and SC)): 3.05 ± 0.41 µM | Inhibition type (UGT1A1; [3]): competitive inhibition | α (UGT1A1; substrate estradiol, mixed-type model): 8.01 ± 2.56 | Ki (UGT1A8; substrate inhibition constant): 17.04 ± 3.36 µM | CLint (CLmax) (UGT1A8): 46.30 ± 11.05 μl/min per mg | Vmax (UGT1A8): 1607.00 ± 241.00 pmol/min per mg | IC50 (CYP2C9): 0.04 ± 0.005 µM | residual activities (CYP2C9; 10 μM isobavachin): 1.04 % of the negative control | Ki (CYP2C9; substrate tolbutamide, mixed-type model (not selected)): 0.27 ± 0.1 µM | Ki (CYP2C9; substrate tolbutamide, non-competitive model (selected, smallest AIC and SC)): 0.22 ± 0.02 µM | Inhibition type (CYP2C9; [3]): non-competitive inhibition mode | α (CYP2C9; substrate tolbutamide, mixed-type model): 0.70 ± 0.49 | CLint (CLmax) ([1]; formation of M1, Michaelis–Menten model): 35.46 μl/min per mg and 35.46 ± 5.98 μl/min per mg | CLint (CLmax) ([1]; formation of M2, substrate inhibition model): 64.32 μl/min per mg and 64.32 ± 17.18 μl/min per mg | CLint (CLmax) ([1]; formation of M3, substrate inhibition model): 47.43 μl/min per mg and 47.43 ± 7.99 μl/min per mg | Ki (UGT1A9; substrate inhibition constant): 38.39 ± 8.88 µM | CLint (CLmax) (UGT1A9): 202.62 ± 48.80 μl/min per mg | Vmax (UGT1A9): 3167.00 ± 426.4 pmol/min per mg | CLint (CLmax) (UGT2B4): 30.59 ± 3.28 μl/min per mg | Vmax (UGT2B4): 81.29 ± 2.05 pmol/min per mg | inhibitory effects (CYP3A4): negligible or weak | CLint (CLmax) ([2]; formation of G1, Michaelis–Menten model): 144.94 ± 11.20 μl/min per mg | CLint (CLmax) ([2]; formation of G2, substrate inhibition model): 29.60 ± 9.00 μl/min per mg
